Measured values of several laboratories.
Each line is one published result; the experiments were not run side by side.
Read-out: metabolic stability
Host: human

Structure (SMILES) | sample | concentration | pH | quantity | value
Cc1cc(S(=O)(=O)NC2CCC(CC3CCN(c4ccc(C5CCC(=O)NC5=O)cc4)CC3)CC2)ccc1Nc1ncc(C(F)(F)F)c(N2CCC[C@](C)(O)C2)n1 (some centres unmarked) | liver microsomes | 1 µM | – | scaled CLint | 17 mL/min/kg
C[C@H](O)c1cnc(NS(=O)(=O)c2ccc(Cl)c(Cl)c2)nc1 | hepatocytes | 1 µM | – | hepatocyte CLint | < 3 µL/min/10⁶ cells
CNc1ccc(C(N)=O)cn1 | hepatocytes | 1 µM | pH 7.4 | hepatocyte CLint | 3 µL/min/10⁶ cells
CCOCC(=O)N1CCC[C@H](C(=O)NCc2nc(-c3ccc(C)nc3)cs2)C1 | hepatocytes | 0.5 µM | – | scaled CLint | 33 mL/min/kg
C[C@H](O)c1cnc(NS(=O)(=O)c2ccc(C(F)(F)F)c(Cl)c2)nc1 | hepatocytes | 1 µM | – | hepatocyte CLint | < 3 µL/min/10⁶ cells
CCONC(=O)N1CCC[C@H](C(=O)NCc2nc(-c3ccc(C#N)cc3)cs2)C1 | liver microsomes | 0.5 µM | – | scaled CLint | 11 mL/min/kg
Cc1cc(S(=O)(=O)NC2CC(N3CCN(CC4CCN(c5cccc6c5n(C)c(=O)n6C5CCC(=O)NC5=O)CC4)CC3)C2)ccc1Nc1ncc(C(F)(F)F)c(N2CCC[C@](C)(O)C2)n1 (some centres unmarked) | liver microsomes | 1 µM | – | scaled CLint | < 14 mL/min/kg
COc1cc(-c2cc(C(C)=O)n3ccccc23)c(OC)cc1Cn1ccnc1 | liver microsomes | – | pH 7.4 | scaled CLint | 15.6 mL/min/kg
O=c1c2c([nH]c3cc(OC(F)(F)F)ccc13)CCCC2 | liver microsomes | 1 µM | pH 7.4 | microsomal CLint | 173 µL/min/mg
CNS(=O)(=O)c1ccc(Nc2ncc3cc(Cl)c(=O)n(C4CCCC4)c3n2)c(C)c1 | liver microsomes | 1 µM | – | scaled CLint | 100 mL/min/kg
NCCOCC(=O)N1CCC[C@H](C(=O)NCc2nc(-c3ccc(C(F)(F)F)cc3)cs2)C1 | hepatocytes | 0.5 µM | – | scaled CLint | < 3.4 mL/min/kg
Cc1cc(S(=O)(=O)N[C@H]2CC[C@H](CN3CCN(c4ccc(NC5CCC(=O)NC5=O)cc4F)CC3)CC2)ccc1Nc1ncc(C(F)(F)F)c(N2CCC[C@](C)(O)C2)n1 (some centres unmarked) | liver microsomes | 1 µM | – | scaled CLint | < 14 mL/min/kg
COCC(=O)N1CCC[C@H](C(=O)NCc2nc(-c3ccc(C#N)cc3)cs2)C1 | liver microsomes | 0.5 µM | – | scaled CLint | 12 mL/min/kg
C=CCn1c(=O)c2cnc(Nc3ccc(N4CCN(C)CC4)cc3)nc2n1-c1cccc(C(C)(C)O)n1 | liver microsomes | – | – | scaled CLint | 77 mL/min/kg
